According to BindingDB's records for doi:10.1016/j.bmcl.2011.11.010 (Ludwig-Maximilians-University Munich, 2011):

Molecular target: T1, Beta-galactoside-binding lectin (Gallus gallus, UniProt P07583)
T1 sequence (P07583 whole entry): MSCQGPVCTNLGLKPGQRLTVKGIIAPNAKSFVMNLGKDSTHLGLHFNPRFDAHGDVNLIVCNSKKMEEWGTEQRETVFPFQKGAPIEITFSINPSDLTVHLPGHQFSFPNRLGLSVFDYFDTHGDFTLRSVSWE
Assay: Inhibition of binding of biotinylated chicken galectin-1B to surface immobilized asialofetuin by solid phase assay
Outline: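 Asialofetuin was adsorbed to microtiter wells at a constant coating amount, and its N-glycans served as ligand. Biotinylated lectin at a lectin-specific concentration was added with inhibitor. IC50 (mM) was normalized to lactose, and potency was expressed relative to free lactose. Assays were run in triplicate across up to five independent series.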

IC50: 4 mM
SMILES: OC[C@H]1O[C@@H](O[C@H]2[C@H](O)[C@@H](O)[C@H](O)O[C@@H]2CO)[C@H](O)[C@@H](O)[C@H]1O [Lactose, anhydrous]
